MrgX1 antagonist: antagonists of human MrgX1 receptor; Q96LB2; B-score at 10 µM; MRGX1-HEK293 calcium flux, Fluo-4, BAM8-22 antagonism; stronger effect = lower value; hit rate 1.3% among 310,000;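 active = calcium-response B-score plate-corrected more than 3 library SD below zero, starting fluorescence within 5 deviations, no agonist response on first addition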;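 note: peak minus trough fluorescence over baseline after final BAM8-22 challenge near maximal dose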
Target sequence (Q96LB2 whole entry, looked up): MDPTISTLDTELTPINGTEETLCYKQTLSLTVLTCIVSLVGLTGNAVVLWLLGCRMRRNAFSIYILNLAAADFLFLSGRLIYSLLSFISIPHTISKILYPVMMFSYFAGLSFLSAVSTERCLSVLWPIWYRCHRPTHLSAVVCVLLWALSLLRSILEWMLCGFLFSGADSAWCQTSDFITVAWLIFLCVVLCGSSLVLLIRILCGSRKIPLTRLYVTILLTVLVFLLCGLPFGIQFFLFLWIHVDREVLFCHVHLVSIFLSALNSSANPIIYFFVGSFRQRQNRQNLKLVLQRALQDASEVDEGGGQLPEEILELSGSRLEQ
MrgX1 agonist: human MrgX1 receptor agonism, primary screen. Q96LB2. MrgX1-HEK293 cells, Fluo-4 calcium fluorescence, agonist mode; stronger effect = higher value. B-score at 10 µM. hit rate 0.44% among 310,000;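 active = calcium response B-score plate-corrected fluorescence ratio at least 3 library SD, with starting fluorescence B-score inside 5 SD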
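System: HEK293 cells stably expressing human MrgX1 receptor; Dosing: test compound in the initial addition of three; Schedule: overnight plating, then 30 min 37 °C plus 30 min room-temperature dye loading; Detection: kinetic calcium dye fluorescence, Fluo-4 NW; Controls: per-plate positive and negative controls for Z′ factor.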
RGS4 act: potentiators or activators of RGS4; HEK293 M3R/inducible RGS4, carbachol calcium flux Fluo4; stronger effect = lower value; B-score at 10 µM; hit rate 0.92% among 310,000; AID 463111;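 active = B-score of the integrated calcium signal more than 4 SD below the library mean, with starting fluorescence not abnormally high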;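 note: negative B-score means reduced calcium response which marks RGS4 activation or potentiation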
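Assay system: HEK293 FlpIn-TREx cells, stable M3R, doxycycline-inducible RGS4 / Probe or stimulus: carbachol, ECmax concentration / Times: overnight RGS4 induction, 30 min dye load 37 °C, 20 min compound RT / Signal: kinetic calcium fluorescence imaging with Fluo4-AM dye, 2 µM / Measure: Agonist-evoked peak-minus-minimum fluorescence over baseline, integrated ratio, B score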
MrgX1 PAM: human MrgX1 positive allosteric modulation, primary screen. MrgX1-HEK293, Fluo-4 calcium flux, FDSS; stronger effect = higher value. hit rate 0.63% among 310,000. Q96LB2. B-score at 10 µM;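 active = plate-corrected calcium response at least 3 library SD above typical, normal starting fluorescence, not activating the receptor alone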;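 note: compound read alongside a low EC10 to EC30 dose of BAM8-22 agonist; peak minus trough fluorescence over baseline measured at the second addition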
RGS4 inh: human RGS4 inhibition | P49798 | HEK293 M3R/RGS4 inducible, Fluo-4 calcium flux; stronger effect = higher value; triggered by carbachol at its EC20 | B-score at 10 µM | hit rate 0.45% among 310,000 | AID 463165;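 active = B-score, a plate-corrected calcium signal, over three deviations above library mean, with baseline fluorescence within five deviations of library mean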;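 note: RGS4 expression induced by doxycycline in cells with stable M3 receptor; B-score is computed from the integrated fluorescence ratio over baseline after carbachol; higher B-score means a larger calcium signal and so more RGS4 inhibition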
Target sequence (P49798 whole entry, looked up): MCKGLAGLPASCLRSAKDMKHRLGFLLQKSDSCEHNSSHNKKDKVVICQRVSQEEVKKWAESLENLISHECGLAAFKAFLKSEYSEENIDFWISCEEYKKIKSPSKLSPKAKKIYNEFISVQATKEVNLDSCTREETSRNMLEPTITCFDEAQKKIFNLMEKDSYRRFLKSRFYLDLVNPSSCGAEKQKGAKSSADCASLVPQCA
MrgX1 allo conf: confirmation of human MrgX1 receptor positive allosteric modulators; shares compounds with MrgX1 PAM; activation (ratio percentage), % at 10 µM; hit rate 13% among 1,200; AID 602413; MrgX1-HEK293, Fluo-4 calcium fluorescence, FDSS;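 active = ratio at least 3 SD above the weak peptide control, stable starting fluorescence, no direct agonism earlier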;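 note: compound followed by low BAM8-22 agonist challenge near EC20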
HEK293 Ca flux: counter-screen for MrgX1 antagonists: effect in parental HEK293 cells | shares compounds with MrgX1 antagonist | Fluo-4 calcium fluorescence, FDSS | fluorescence ratio F(max-min)/F0 at 10 µM | hit rate 2% among 4,000 | AID 624111;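 active = duplicate-averaged calcium fluorescence ratio at least three times the standard deviation of buffer wells, a nonspecific response in parental cells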
HEK293 Ca counter: MrgX1 allosteric activator counter-screen hit in parental HEK293 cells | hit rate 0.4% among 4,000 | parental HEK293 calcium flux, Fluo-4 fluorescence ratio; stronger effect = higher value | AID 624114 | shares compounds with MrgX1 antagonist | fluorescence ratio F(max-min)/F0 at 10 µM;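 active = calcium fluorescence ratio, averaged over duplicates, at least 3 SD of the buffer-well ratio, meaning a nonspecific response in receptor-free cells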;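 note: untransfected parental HEK293 lacking MrgX1 used as counterscreen for MrgX1 allosteric activators; fluorescence change taken during the second addition on a kinetic imager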
HEK293 Ca cntr2: counter-screen for MrgX1 activators: effect in parental HEK293 cells; shares compounds with MrgX1 antagonist; Fluo-4 calcium fluorescence (FDSS); stronger effect = higher value; fluorescence ratio F(max-min)/F0 at 10 µM; hit rate 8.7% among 4,000;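 active = calcium fluorescence ratio at least three times the spread of buffer wells, meaning a non-specific response in parental cells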
Hits are given with their value; n = inactive; x = no result given. Only some compounds are listed: those with a hit (about 3.5% of all), similar ones and a draw of the others.

SMILES	MrgX1 antagonist	MrgX1 agonist	RGS4 act	MrgX1 PAM	RGS4 inh	MrgX1 allo conf	HEK293 Ca flux	HEK293 Ca counter	HEK293 Ca cntr2
OC[C@H]1O[C@H](OC[C@H]2O[C@H](OC[C@H]3O[C@H](O[C@]4(CO)O[C@H](CO)[C@@H](O)[C@@H]4O)[C@H](O)[C@@H](O)[C@@H]3O)[C@H](O)[C@@H](O)[C@H]2O)[C@H](O)[C@@H](O)[C@H]1O	n	n	n	n	n	x	x	x	x
CCOC(=O)Cn1cc(C(=O)c2ccco2)c2ccccc21	n	n	n	n	n	x	x	x	x
CCN(CC)S(=O)(=O)c1c(OC)cc(C)c(Cl)c1C	n	n	n	10	n	n	n	n	n
CC(=O)N(c1ccc(Cl)cc1)c1cn(C(C)=O)c2ccccc12	n	n	n	n	n	x	x	x	x
Cc1ccccc1-n1ncc2c1CC(C)(C)CC2NC(=O)CCC(F)(F)F (stereo not drawn)	n	n	n	9.8	n	n	n	n	n
Cc1cc(Cl)ccc1OCc1nnc2n1CCCCC2	n	n	n	n	n	x	x	x	x
Cc1ccc(C(C)C)cc1OCC(=O)N1CCN(C(=O)c2ccco2)CC1	n	n	n	n	n	x	x	x	x
CC(=O)Nc1ccc(NC(=O)c2ccccc2CCc2ccccc2)cc1	n	n	n	15	n	n	n	n	n
O=[N+]([O-])c1ccccc1S(=O)(=O)N1CCCc2ccccc21	n	n	n	n	n	x	x	x	x
CC(NC(=O)COc1ccccc1Cl)c1ccccc1 (stereo not drawn)	n	n	n	7.16	n	n	n	n	n
COc1ccc(C)cc1-n1nnnc1SCC(=O)Nc1cc(C)on1	n	n	n	n	n	x	x	x	x
C=C(C)[C@@H]1CC=C(CN2CCC(CCOC)(C(=O)OCC)CC2)CC1	n	n	n	n	n	x	x	x	x
COc1ccc(C(O)c2nccc3cc(OC)c(OC)cc23)cc1OC (stereo not drawn)	n	n	n	9.46	n	n	n	n	n
COc1ccccc1-n1c(C)cc(/C=C2/C(=N)N3C(=NC2=O)SN=C3S(C)(=O)=O)c1C	n	n	n	21	n	n	n	n	n
O=C(Nc1ccc(Cl)cc1)NC1CCCCC1Cc1ccco1 (stereo not drawn)	n	n	n	15.2	n	5.5%	n	n	n
N#CCn1c(CN2CCCC2)nc2ccccc2c1=O	n	n	n	n	n	x	x	x	x
Cc1sc2nc(-c3ccc(Br)cc3)oc(=O)c2c1C	n	n	n	6.6	n	n	n	n	n
COCc1cc(Sc2ccc(Cl)cc2)nc(-c2ccccc2)n1	n	n	n	13.5	n	n	n	n	n
c1ccc(Sc2ncnc3ccccc23)cc1	n	n	n	18	n	28%	n	n	n
CCOC(=O)CNC(=O)CSc1nc(-c2ccc(OC)cc2)ns1	n	n	n	11.9	n	n	n	n	n
O=C(NCCNC(=O)c1cnccn1)c1cccc(Cl)c1	n	n	n	n	n	x	x	x	x
O=C(CCC1CCN(Cc2ccccc2Cl)CC1)NC1CC1	n	n	n	n	n	x	x	x	x
CCNc1nc(Oc2ccc(OC)cc2)cc(C(F)(F)F)n1	n	n	n	10.1	n	n	n	n	n
COCCCN1CCN(C2Cc3ccccc3Sc3ccc(Cl)cc32)CC1 (stereo not drawn)	n	n	n	n	n	x	x	x	x
O=C(Nc1nc2ccc(F)cc2s1)c1cccs1	n	n	n	9.3	n	n	n	n	n
SMILES	MrgX1 antagonist	MrgX1 agonist	RGS4 act	MrgX1 PAM	RGS4 inh	MrgX1 allo conf	HEK293 Ca flux	HEK293 Ca counter	HEK293 Ca cntr2
COC(=O)CNC(=O)CSc1nc2sc(-c3ccccc3)cc2c(=O)n1-c1ccccc1	n	n	n	10.7	n	n	n	n	n
Fc1cccc(-c2cc3nc4c(c(N5CCC6(CC5)OCCO6)n3n2)CCCC4)c1	n	n	n	7.6	n	n	n	n	n
COc1nc(N)nc(NC23CC4CC(CC(C4)C2)C3)n1	n	n	n	15	n	22%	n	n	n
O=c1c(-c2ccccc2)[n+]([O-])c2ccccc2n1O	n	n	n	21	n	12%	n	n	n
CC(=O)c1c(C)[nH]c(C(=O)OCC(=O)Nc2ccc(Cl)cc2[N+](=O)[O-])c1C	n	n	n	n	n	x	x	x	x
O=C(CC(=O)c1cccc([N+](=O)[O-])c1)Nc1ccccc1Cl	n	n	n	n	n	x	x	x	x
Cc1cc(C)c2sc(NC(=O)c3ccc([N+](=O)[O-])o3)nc2c1	n	n	n	20.5	n	n	n	n	n
NC(=O)c1cc([N+](=O)[O-])ccc1NCCN1C(=O)c2ccccc2C1=O	n	n	n	n	n	x	x	x	x
NS(=O)(=O)c1ccc(NC(=O)Nc2ccc(C(F)(F)F)cc2)cc1	n	n	n	n	n	x	x	x	x
COC(=O)[C@H]1C[C@H](C(=O)O)[C@@H](C)C1(C)C	n	n	x	n	x	x	x	x	x
CCOC(=O)C1C(=O)NC(c2ccccc2)=NC1c1ccc(Br)cc1 (stereo not drawn)	n	n	n	n	n	x	x	x	x
O=C1COC(c2ccccc2)=CN1Cc1ccccc1	n	n	n	n	n	x	x	x	x
Cc1ccccc1-n1ncc2c1CC(C)(C)CC2NC(=O)c1snnc1C (stereo not drawn)	n	n	n	10	n	7.8%	n	n	n
O=C(NC1CCCCC1)c1ccccc1C(F)(F)F	n	n	n	8.63	n	n	n	n	n
CCN1CCN(c2ccc(S(=O)(=O)N3CCCCC3)cc2NC(=O)c2ccc([N+](=O)[O-])s2)CC1	n	n	n	n	n	x	x	x	x
CCOC(=O)c1sc(Nc2ccccc2Cl)nc1C	n	n	n	13.1	n	n	n	n	n
Oc1ccc(NC(=S)Nc2ccc(O)cc2)cc1	n	n	n	10	n	n	n	n	n
Cc1nc2cc(Cl)ccc2n1-c1ccccc1	n	n	n	16	n	n	n	n	n
Fc1ccc(-c2csc(NC3=NCCC3)n2)cc1	n	n	n	12	n	n	n	n	n
CCc1cc2c3c(c(=O)oc2cc1OC(C)C(=O)O)CCCC3 (stereo not drawn)	n	n	n	n	n	x	x	x	x
O=C(c1nc2ccccn2c1CNCCCn1cccn1)N1CCCC1	n	n	n	n	n	x	x	x	x
